Experiments:
[1] = species on record: Mus musculus; assay: Cell growth at 172 uM concentration in mice; type: functional
In short: (§1)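 B16 BL6 cells (3×10^5) were precultured 24 h in DMEM/FBS at 37 °C, 5% CO2, then incubated with or without compound for 72 or 24 h under the same conditions. After 0.05% trypsin/0.02% EDTA release, cells were suspended in 1 mL divalent cation-free DPBS and reported as cells per mL before tail-vein injection into BDF1 mice.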

[2] = species on record: Mus musculus; assay: Number of tumor nodules at 34 uM of compound in mice(Range 169-115 ); type: functional
In short: (§2)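 B16 BL6 cells (3×10^5) were precultured 24 h in DMEM/FBS (37 °C, 5% CO2), then exposed to compound for 72 or 24 h. Cells were detached with 0.05% trypsin/0.02% EDTA, and 1×10^5 cells in 0.1 mL cation-free DPBS were injected into the tail vein of female BDF1 mice (7 weeks, five per group).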

[3] = species on record: Mus musculus; assay: % inhibition of metastasis at 103 uM in mice; type: functional; in short: as §2
[4] = species on record: Mus musculus; assay: % inhibition of metastasis at 34 uM in mice; type: functional; in short: as §2
[5] = species on record: Mus musculus; assay: % inhibition of metastasis at 172 uM in mice; type: functional; in short: as §2
[6] = species on record: Mus musculus; assay: Number of tumor nodules at 103 uM of compound in mice(Range 136-64 ); type: functional; in short: as §2
[7] = species on record: Mus musculus; assay: Number of tumor nodules at 172 uM of compound in mice(Range 136-84 ); type: functional; in short: as §2
[8] = species on record: Mus musculus; assay: Cell growth at 34 MicroM concentration in mice; type: functional; in short: as §1
[9] = species on record: Mus musculus; assay: Cell growth at 103 uM concentration in mice; type: functional; in short: as §1
[10] = species on record: Mus musculus; assay: Number of tumor nodules at 150 uM of compound in mice(Range 9-1 ); type: functional; in short: as §2
[11] = species on record: Mus musculus; assay: % inhibition of metastasis at 150 uM in mice; type: functional; in short: as §2
[12] = species on record: Mus musculus; assay: % inhibition of metastasis at 90 uM in mice; type: functional; in short: as §2
[13] = species on record: Mus musculus; assay: Number of tumor nodules at 30 uM of compound in mice(Range 129-54 ); type: functional; in short: as §2
[14] = species on record: Mus musculus; assay: Cell growth at 30 uM concentration in mice; type: functional; in short: as §1
[15] = system: B16; assay: Number of cells invaded in cell invasion assay by incubating with 580 uM of compound for 3 hr; type: functional, Mus musculus
In short: (§3)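 B16 BL6 cells were cultured with compound for 72 or 24 h at 37 °C, then lifted with 0.08% sodium citrate (10 min, 37 °C), washed twice and resuspended at 1×10^6/mL in RPMI 1640 + 0.1% BSA. 100 μL went onto filters coated with 5 μg Matrigel then 10 μg laminin, with the same medium below. Incubation was 3 or 4 h at 37 °C, 5% CO2. Filters were wiped, methanol-fixed and hematoxylin-stained; invaded cells were counted in five 0.3 mm² fields (200×). Triplicates, mean ± SD; % inhibition is versus untreated cells.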

[16] = species on record: Mus musculus; assay: Cell growth at 150 uM concentration in mice; type: functional; in short: as §1
[17] = system: B16; assay: Compound was tested in vitro, for inhibitory effect on B16BL6 cell invasion, by incubating with 580 uM of compound for 3 hr; type: functional, Mus musculus; in short: as §3
[18] = species on record: Mus musculus; assay: Number of tumor nodules at 90 uM of compound in mice(Range 20-7 ); type: functional; in short: as §2
[19] = system: B16; assay: Compound was tested in vitro, for inhibitory effect on B16BL6 cell invasion, by incubating with 870 uM of compound for 3 hr; type: functional, Mus musculus; in short: as §3
[20] = species on record: Mus musculus; assay: Cell growth at 90 uM concentration in mice; type: functional; in short: as §1
[21] = system: B16; assay: Number of cells invaded in cell invasion assay by incubating with 870 uM of compound for 3 hr; type: functional, Mus musculus; in short: as §3
[22] = species on record: Mus musculus; assay: % inhibition of metastasis at 30 uM in mice; type: functional; in short: as §2
[23] = species on record: Mus musculus; assay: Number of tumor nodules at 34 uM of compound in mice(Range 165-133 ); type: functional; in short: as §2
[24] = species on record: Mus musculus; assay: Number of tumor nodules at 172 uM of compound in mice(Range 118-23); type: functional; in short: as §2
[25] = species on record: Mus musculus; assay: Cell growth at 34 uM concentration in mice; type: functional; in short: as §1
[26] = species on record: Mus musculus; assay: Number of tumor nodules at 103 uM of compound in mice(Range 160-114 ); type: functional; in short: as §2
[27] = species on record: Mus musculus; assay: % inhibition of metastasis at 29 uM in mice; type: functional; in short: as §2
[28] = species on record: Mus musculus; assay: Number of tumor nodules at 145 uM of compound in mice(Range 5-97 ); type: functional; in short: as §2
[29] = species on record: Mus musculus; assay: Cell growth at 145 uM concentration in mice; type: functional; in short: as §1
[30] = species on record: Mus musculus; assay: % inhibition of metastasis at 87 uM in mice; type: functional; in short: as §2
[31] = species on record: Mus musculus; assay: Cell growth at 29 MicroM concentration in mice; type: functional; in short: as §1
[32] = species on record: Mus musculus; assay: Number of tumor nodules at 29 uM of compound in mice(Range 200-270 ); type: functional; in short: as §2
[33] = species on record: Mus musculus; assay: Cell growth at 87 uM concentration in mice; type: functional; in short: as §1
[34] = species on record: Mus musculus; assay: % inhibition of metastasis at 145 uM in mice; type: functional; in short: as §2
[35] = species on record: Mus musculus; assay: Number of tumor nodules at 87 uM of compound in mice(Range 122-237 ); type: functional; in short: as §2
[36] = system: B16; assay: Compound was tested in vitro, for inhibitory effect on B16BL6 cell invasion, by incubating with 258 uM of compound for 4 hr; type: functional, Mus musculus; in short: as §3
[37] = species on record: Mus musculus; assay: Number of tumor nodules at 78 uM of compound in mice(Range 89-120 ); type: functional; in short: as §2
[38] = species on record: Mus musculus; assay: Number of tumor nodules at 129 uM of compound in mice(Range 13-87 ); type: functional; in short: as §2
[39] = species on record: Mus musculus; assay: % inhibition of metastasis at 26 uM in mice; type: functional; in short: as §2
[40] = system: B16; assay: Number of cells invaded in cell invasion assay by incubating with 518 uM of compound for 4 hr; type: functional, Mus musculus; in short: as §3
[41] = system: B16; assay: Compound was tested in vitro, for inhibitory effect on B16BL6 cell invasion, by incubating with 129 uM of compound for 4 hr; type: functional, Mus musculus; in short: as §3
[42] = system: B16; assay: Number of cells invaded in cell invasion assay by incubating with 258 uM of compound for 4 hr; type: functional, Mus musculus; in short: as §3
[43] = species on record: Mus musculus; assay: Cell growth at 78 uM concentration in mice; type: functional; in short: as §1
[44] = system: B16; assay: Number of cells invaded in cell invasion assay by incubating with 129 uM of compound for 4 hr; type: functional, Mus musculus; in short: as §3
[45] = species on record: Mus musculus; assay: % inhibition of metastasis at 78 uM in mice; type: functional; in short: as §2
[46] = species on record: Mus musculus; assay: Number of tumor nodules at 26 uM of compound in mice(Range 148-276 ); type: functional; in short: as §2
[47] = species on record: Mus musculus; assay: % inhibition of metastasis at 129 uM in mice; type: functional; in short: as §2
[48] = species on record: Mus musculus; assay: Cell growth at 129 uM concentration in mice; type: functional; in short: as §1
[49] = species on record: Mus musculus; assay: Cell growth at 26 uM concentration of the compound; type: functional; in short: as §1
[50] = system: B16; assay: Compound was tested in vitro, for inhibitory effect on B16BL6 cell invasion, by incubating with 518 uM of compound for 4 hr; type: functional, Mus musculus; in short: as §3

CC(=O)N[C@H]1NC[C@@H](C(=O)O)[C@H](N)[C@@H]1O
No. of cells [1]: 1.6e+07 mL
No. of lung metastasis [2]: 145.2
Inhibition [3]: 26.6%
Inhibition [4]: 1.4%
Inhibition [5]: 30.9%
No. of lung metastasis [6]: 108.8
No. of lung metastasis [7]: 101.6
No. of cells [8]: 1.6e+07 mL
No. of cells [9]: 2.1e+07 mL

CC(=O)NC1NCC(C(=O)O)C(N=C(N)N)C1O (stereo not given)
No. of lung metastasis [10]: 4.4
Inhibition [11]: 97%
Inhibition [12]: 91%
No. of lung metastasis [13]: 88.2
No. of cells [14]: 1.9e+07 mL
No. of invaded cells [15]: 23.7
No. of cells [16]: 1.9e+07 mL
Inhibition [17]: 44.8%
No. of lung metastasis [18]: 13.2
Inhibition [19]: 58.9%
No. of cells [20]: 1.7e+07 mL
No. of invaded cells [21]: 17.7
Inhibition [22]: 40.1%

CC(=O)N[C@H]1NC[C@@H](C(=O)O)[C@H](N)[C@H]1O
No. of cells [1]: 1.8e+07 mL
Inhibition [3]: 12.1%
Inhibition [4]: 0%
Inhibition [5]: 44.3%
No. of lung metastasis [23]: 147.2
No. of lung metastasis [24]: 82
No. of cells [25]: 1.4e+07 mL
No. of lung metastasis [26]: 129.4
No. of cells [9]: 1.4e+07 mL

NC1C(C(=O)O)CNC(NC(=O)C(F)(F)F)C1O (stereo not given)
Inhibition [27]: 3.8%
No. of lung metastasis [28]: 62.4
No. of cells [29]: 1.4e+06 mL
Inhibition [30]: 38.1%
No. of cells [31]: 1.6e+06 mL
No. of lung metastasis [32]: 245.4
No. of cells [33]: 1.6e+06 mL
Inhibition [34]: 75.5%
No. of lung metastasis [35]: 157.8

N=C(N)NC1C(C(=O)O)CNC(NC(=O)C(F)(F)F)C1O (stereo not given)
Inhibition [36]: 44.4%
No. of lung metastasis [37]: 105.6
No. of lung metastasis [38]: 48.4
Inhibition [39]: 14.1%
No. of invaded cells [40]: 0.9
Inhibition [41]: 61.1%
No. of invaded cells [42]: 1.3
No. of cells [43]: 1.3e+06 mL
No. of invaded cells [44]: 0.9
Inhibition [45]: 58.8%
No. of lung metastasis [46]: 219
Inhibition [47]: 81%
No. of cells [48]: 1.5e+06 mL
No. of cells [49]: 1.9e+06 mL
Inhibition [50]: 63.9%
